# Active and inactive are the calls of the source. No cut-off for these calls is given here.
# What was measured:
# Type in all cases: functional
# Staphylococcus aureus [1] = assay: Bactericidal activity against methicillin-resistant Staphylococcus aureus BW61 after 24 hrs by CFU counting assay; settings: BW61, 24 h
# Method in brief: (§1)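 MBC (lowest concentration killing the pathogen) determined per CLSI specifications, with fosfomycin, ceftriaxone, ciprofloxacin and chloramphenicol run as reference drugs; S. aureus ATCC 29213 used as quality-control strain.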
# Staphylococcus aureus [2] = assay: Bactericidal activity against Staphylococcus aureus ATCC 29213 after 24 hrs by CFU counting assay; settings: ATCC 29213, 24 h; method in brief: as §1
# Bacillus cereus [3] = assay: Bactericidal activity against Bacillus cereus ATCC 11778 after 24 hrs by CFU counting assay; settings: ATCC 11778, 24 h; method in brief: as §1
# Pseudomonas aeruginosa [4] = assay: Bactericidal activity against multidrug-resistant Pseudomonas aeruginosa PAO1 after 24 hrs by CFU counting assay; settings: PAO1, 24 h; method in brief: as §1
# [5] = tested on: Stenotrophomonas maltophilia; assay: Bactericidal activity against multidrug-resistant Stenotrophomonas maltophilia D457R after 24 hrs by CFU counting assay; method in brief: as §1
# [6] = tested on: Acinetobacter haemolyticus; assay: Bactericidal activity against vancomycin-resistant Acinetobacter haemolyticus BW62 after 24 hrs by CFU counting assay; settings: BW62, 24 h; method in brief: as §1
# Escherichia coli [7] = assay: Bactericidal activity against ESBL-producing Escherichia coli BW55 after 24 hrs by CFU counting assay; settings: BW55, 24 h; method in brief: as §1
# Escherichia coli [8] = assay: Bactericidal activity against multidrug-resistant Escherichia coli BW54 after 24 hrs by CFU counting assay; settings: BW54, 24 h; method in brief: as §1
# Staphylococcus aureus [9] = assay: Antibacterial activity against methicillin-resistant Staphylococcus aureus BW61 after 24 hrs by broth microdilution method; settings: BW61, 24 h
# Method in brief: (§2)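 MIC (lowest concentration preventing growth) determined per CLSI specifications, with fosfomycin, ceftriaxone, ciprofloxacin and chloramphenicol run as reference drugs; S. aureus ATCC 29213 used as quality-control strain.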
# Staphylococcus aureus [10] = assay: Antibacterial activity against Staphylococcus aureus ATCC 29213 after 24 hrs by broth microdilution method; settings: ATCC 29213, 24 h; method in brief: as §2
# Bacillus cereus [11] = assay: Antibacterial activity against Bacillus cereus ATCC 11778 after 24 hrs by broth microdilution method; settings: ATCC 11778, 24 h; method in brief: as §2
# Pseudomonas aeruginosa [12] = assay: Antibacterial activity against multidrug-resistant Pseudomonas aeruginosa PAO1 after 24 hrs by broth microdilution method; settings: PAO1, 24 h; method in brief: as §2
# [13] = tested on: Stenotrophomonas maltophilia; assay: Antibacterial activity against multidrug-resistant Stenotrophomonas maltophilia D457R after 24 hrs by broth microdilution method; method in brief: as §2
# [14] = tested on: Acinetobacter haemolyticus; assay: Antibacterial activity against vancomycin-resistant Acinetobacter haemolyticus BW62 after 24 hrs by broth microdilution method; settings: BW62, 24 h; method in brief: as §2
# Escherichia coli [15] = assay: Antibacterial activity against ESBL-producing Escherichia coli BW55 after 24 hrs by broth microdilution method; settings: BW55, 24 h; method in brief: as §2
# Escherichia coli [16] = assay: Antibacterial activity against multidrug-resistant Escherichia coli BW54 after 24 hrs by broth microdilution method; settings: BW54, 24 h; method in brief: as §2
# Staphylococcus aureus [17] = assay: Antibacterial activity against Staphylococcus aureus ATCC 29213 at 10 ug by disc diffusion method; settings: for zone of inhibition at 10 µg/disc: read-out: IZ
# Bacillus cereus [18] = assay: Antibacterial activity against Bacillus cereus ATCC 11778 at 10 ug by disc diffusion method; settings: for zone of inhibition at 10 µg/disc: read-out: IZ
# Pseudomonas aeruginosa [19] = assay: Antibacterial activity against multidrug-resistant Pseudomonas aeruginosa PAO1 at 10 ug by disc diffusion method; settings: for zone of inhibition at 10 µg/disc: read-out: IZ
# [20] = tested on: Stenotrophomonas maltophilia; assay: Antibacterial activity against multidrug-resistant Stenotrophomonas maltophilia D457R at 10 ug by disc diffusion method; settings: for zone of inhibition at 10 µg/disc: read-out: IZ
# [21] = tested on: Acinetobacter haemolyticus; assay: Antibacterial activity against vancomycin-resistant Acinetobacter haemolyticus BW62 at 10 ug by disc diffusion method
# Escherichia coli [22] = assay: Antibacterial activity against ESBL-producing Escherichia coli BW55 at 10 ug by disc diffusion method; settings: for zone of inhibition at 10 µg/disc: read-out: IZ
# Escherichia coli [23] = assay: Antibacterial activity against multidrug-resistant Escherichia coli BW54 at 10 ug by disc diffusion method
SMILES,MBC (Staphylococcus aureus [1]),MBC (Staphylococcus aureus [2]),MBC (Bacillus cereus [3]),MBC (Pseudomonas aeruginosa [4]),MBC [5],MBC [6],MBC (Escherichia coli [7]),MBC (Escherichia coli [8]),MIC (Staphylococcus aureus [9]),MIC (Staphylococcus aureus [10]),MIC (Bacillus cereus [11]),MIC (Pseudomonas aeruginosa [12]),MIC [13],MIC [14],MIC (Escherichia coli [15]),MIC (Escherichia coli [16]),Activity (Bacillus cereus [18]),Activity [20],Activity [21],Activity (Escherichia coli [23]),other results
O=C(N[C@H](CO)[C@H](O)c1ccc([N+](=O)[O-])cc1)C(Cl)Cl [CHLORAMPHENICOL],128 µg/mL,64 µg/mL,64 µg/mL,≥ 256 µg/mL,≥ 256 µg/mL,≥ 256 µg/mL,128 µg/mL,≥ 256 µg/mL,16 µg/mL,8 µg/mL,0.5 µg/mL,≥ 256 µg/mL,128 µg/mL,128 µg/mL,8 µg/mL,128 µg/mL,,,,,
O=P(Oc1ccccc1)(Oc1ccccc1)[C@@]1(O)CCC[C@@H]1Cl (mixture of isomers),≥ 256 µg/mL,≥ 256 µg/mL,256 µg/mL,256 µg/mL,256 µg/mL,256 µg/mL,256 µg/mL,256 µg/mL,256 µg/mL,256 µg/mL,128 µg/mL,256 µg/mL,128 µg/mL,128 µg/mL,128 µg/mL,128 µg/mL,inactive,inactive,inactive,inactive,zone of inhibition at 10 µg/disc (Staphylococcus aureus [17]): 8 mm; Activity (Pseudomonas aeruginosa [19]): inactive; Activity (Escherichia coli [22]): inactive
O=P(Oc1ccccc1)(Oc1ccccc1)[C@](O)(CCl)c1ccc(Cl)cc1,64 µg/mL,64 µg/mL,32 µg/mL,128 µg/mL,64 µg/mL,128 µg/mL,64 µg/mL,64 µg/mL,32 µg/mL,32 µg/mL,32 µg/mL,128 µg/mL,32 µg/mL,64 µg/mL,32 µg/mL,64 µg/mL,,,,,zone of inhibition at 10 µg/disc (Staphylococcus aureus [17]): 9 mm; zone of inhibition at 10 µg/disc (Bacillus cereus [18]): 9 mm; zone of inhibition at 10 µg/disc (Pseudomonas aeruginosa [19]): 10 mm; zone of inhibition at 10 µg/disc [20]: 11 mm; zone of inhibition at 10 µg/disc ([21]; read-out: IZ): 7 mm; zone of inhibition at 10 µg/disc (Escherichia coli [22]): 10 mm; zone of inhibition at 10 µg/disc (Escherichia coli [23]; read-out: IZ): 9 mm
CC1(C)COP(=O)([C@@](O)(CCl)c2ccc(Cl)cc2)OC1,128 µg/mL,128 µg/mL,128 µg/mL,128 µg/mL,256 µg/mL,128 µg/mL,128 µg/mL,128 µg/mL,64 µg/mL,64 µg/mL,64 µg/mL,128 µg/mL,64 µg/mL,64 µg/mL,64 µg/mL,64 µg/mL,inactive,inactive,inactive,inactive,Activity (Staphylococcus aureus [17]): inactive; Activity (Pseudomonas aeruginosa [19]): inactive; zone of inhibition at 10 µg/disc (Escherichia coli [22]): 7 mm
CC1(C)COP(=O)([C@@](O)(CCl)c2ccccc2)OC1,,,,,,,,,,,,,,,,,,inactive,inactive,inactive,Activity (Staphylococcus aureus [17]): inactive; zone of inhibition at 10 µg/disc (Bacillus cereus [18]): 7 mm; zone of inhibition at 10 µg/disc (Pseudomonas aeruginosa [19]): 6 mm; Activity (Escherichia coli [22]): inactive
C[C@@H]1O[C@@H]1P(=O)(O)O [FOSFOMYCIN],32 µg/mL,64 µg/mL,32 µg/mL,64 µg/mL,256 µg/mL,128 µg/mL,128 µg/mL,32 µg/mL,64 µg/mL,8 µg/mL,32 µg/mL,64 µg/mL,256 µg/mL,128 µg/mL,32 µg/mL,32 µg/mL,,,,,
CC1(C)COP(=O)([C@@]2(O)CCC[C@@H]2Cl)OC1,,,,,,,,,,,,,,,,,inactive,,inactive,inactive,Activity (Staphylococcus aureus [17]): inactive; zone of inhibition at 10 µg/disc (Pseudomonas aeruginosa [19]): 6 mm; zone of inhibition at 10 µg/disc [20]: 6 mm; Activity (Escherichia coli [22]): inactive
